This is an account of results in ChEMBL document CHEMBL2429813, “Phomapyrrolidones A-C, antitubercular alkaloids from the endophytic fungus Phoma sp. NRRL 46751” (J Nat Prod, 2013).

Structures are written as SMILES. Converted amounts (≈) assume the structure as drawn. The source made the active and inactive calls. No cut-off for these calls is given here.

The test system of assay [1] is Mycobacterium tuberculosis. Nature of the assay: Antitubecular activity against Mycobacterium tuberculosis […] assessed as growth inhibition after 4 days by microplate Alamar blue assay. The assay is classed as functional. To be noted: 96 h. An outline of the steps: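 Replicating M. tuberculosis […] cultures in microplate alamar blue (resazurin) format. MIC was read out and reported in μg/mL, with μM in parentheses. Rifampin and isonicotinylhydrazine served as positive controls.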

Another assay deals with Vero. Briefly: Cytotoxicity against African green monkey Vero cells after 72 hrs by MTS-PMS assay. The assay is classed as cell-based. To be noted: Chlorocebus sabaeus. A digest of the protocol:
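Vero cells were assayed by MTS-PMS colorimetric read-out, with rifampin as the positive control. The procedure follows an earlier report. Values are given as IC50.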
A general note: Tetrazolium assays rely on reduction of a dye to a coloured formazan, in cell work by metabolically active cells.

Assay [2] relates to Mycobacterium tuberculosis. Nature of the assay: Antitubecular activity against Mycobacterium tuberculosis […] assessed as growth inhibition by low oxygen recovery assay. The assay is classed as functional. An outline of the steps: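 Non-replicating M. tuberculosis […] under low-oxygen conditions, with growth assessed on recovery (LORA). Endpoint was MIC, in μg/mL with μM in parentheses. Rifampin and isonicotinylhydrazine were the positive controls.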

The next assay relates to MDA-MB-231. Nature of the assay: Cytotoxicity against human MDA-MB-231 cells at 5 uM after 72 hrs by Alamar blue assay. The assay is classed as functional, cell-based. A digest of the protocol: (§1)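 The human cancer cell panel was assayed by resazurin (alamarBlue) read-out, with 5.0 μM as the highest concentration tested and doxorubicin as the positive control. The procedure follows an earlier report.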
(Alamar Blue is a resazurin reagent that responds to reducing activity.)

In the next assay the test system is SF-268. Nature of the assay: Cytotoxicity against human SF268 cells at 5 uM after 72 hrs by Alamar blue assay. The assay is classed as functional, cell-based. An outline of the steps:
as §1

The next assay concerns NCI-H460. Nature of the assay: Cytotoxicity against human NCI-H460 cells at 5 uM after 72 hrs by Alamar blue assay. The assay is classed as functional, cell-based. An outline of the steps: as §1
The subject of a further assay is MCF7. Nature of the assay: Cytotoxicity against human MCF7 cells at 5 uM after 72 hrs by Alamar blue assay. The assay is classed as functional, cell-based. An outline of the steps: as §1
A further assay relates to PC-3M. Nature of the assay: Cytotoxicity against human PC3M cells at 5 uM after 72 hrs by Alamar blue assay. The assay is classed as functional, cell-based. An outline of the steps:
as §1

Regarding `CO[C@H]1/C=C/O[C@@]2(C)Oc3c(C)c(O)c4c(O)c(c(/C=N/N5CCN(C)CC5)c(O)c4c3C2=O)NC(=O)/C(C)=C\C=C\[C@H](C)[C@H](O)[C@@H](C)[C@@H](O)[C@@H](C)[C@H](OC(C)=O)[C@@H]1C` [RIFAMPIN], the figures for the MIC in assay [1] and in assay [2] were 0.07 µg/mL (≈ 0.0851 µM) and 0.1 µg/mL (≈ 0.122 µM), respectively. 132 µM corresponded to half-maximal inhibition in the assay on Vero (IC50).
As for `NNC(=O)c1ccncc1` [ISONIAZID], the MIC (usually the lowest concentration found to suppress growth) in assay [1] was 0.03 µg/mL (≈ 0.219 µM); in assay [2] it was more than 17.5 µg/mL.
Consider `CC1=C[C@@]2(C)C(=C(C)[C@H]3[C@H]4C[C@@H](C)C[C@@H](C)[C@@H]4[C@@H]4Oc5ccc(cc5)CC5(O)NC(=O)C6(O[C@H]56)C(=O)[C@H]2[C@H]43)[C@H]1C` (some centres not stated), for which the figures for the minimum inhibitory concentration (MIC) in assay [1] and in assay [2] were 5.2 µg/mL (≈ 9.56 µM) and 13.4 µg/mL (≈ 24.6 µM), respectively. Besides, the outcome in the assay with MDA-MB-231, in the assay on SF-268, with NCI-H460, in the assay with MCF7 and in the assay with PC-3M was inactive. Moreover, the IC50 – broadly, the point on the concentration scale where inhibition reaches its midpoint – in the assay with Vero came to 35.7 µM.
As for `CC1=C[C@@]2(C)C(=C(C)[C@H]3[C@H]4C[C@@H](C)C[C@@H](C)[C@@H]4[C@@H]4Oc5ccc(cc5)C[C@@H]5C(=O)NC(=O)[C@H]5C(=O)[C@H]2[C@H]43)[C@H]1C`, the MIC in assay [1] is 20.1 µg/mL (≈ 38.1 µM); in assay [2], 41.1 µg/mL (≈ 77.9 µM). In addition, the outcome in the assay on MDA-MB-231, in the assay on SF-268, with NCI-H460, with MCF7 and in the assay on PC-3M was inactive. Further, the IC50 with Vero turned out to be 33.6 µM.
`CC1=C[C@@]2(C)C(=C(C)[C@H]3[C@H]4C[C@@H](C)C[C@@H](C)[C@@H]4[C@@H]4Oc5ccc(cc5)C[C@@H]5C(=O)N(C)C(=O)[C@H]5C(=O)[C@H]2[C@H]43)[C@H]1C`: the MIC in assay [1] and in assay [2] was more than 100 µg/mL in each case. Further, the outcome in the assay with MDA-MB-231, in the assay with SF-268, with NCI-H460, with MCF7 and in the assay with PC-3M was inactive. The compound further had a 50% inhibitory concentration (IC50) in the assay on Vero of 145 µM.
As for `CC1=C[C@@]2(C)C(=C(C)[C@H]3[C@H]4C[C@@H](C)C[C@@H](C)[C@@H]4[C@@H]4Oc5ccc(cc5)C[C@H]5C(=O)NC(=O)[C@@H]5C(=O)[C@H]2[C@H]43)[C@H]1C`, the minimum inhibitory concentration (MIC) in assay [1] was 5.9 µg/mL (≈ 11.2 µM); in assay [2], 15.4 µg/mL (≈ 29.2 µM). In addition, the outcome with MDA-MB-231, in the assay with SF-268, in the assay with NCI-H460, with MCF7 and with PC-3M was inactive. Moreover, the half-inhibitory concentration (IC50) in the assay with Vero turned out to be 32.4 µM.
